# Compound activity as filed in PubChem.
# Shown are actives, neighbours in structure and some others; about 2.2% of the full set was active somewhere.
# 14-3-3 Bad PPI = disrupts binding of bovine 14-3-3 zeta to phospho-Bad peptide. P63103. inhibition, % at 21.7 µM. 220,000 tested, 0.71% active. TR-FRET 14-3-3zeta/Dy647-pBad peptide displacement, 1 h. AID 781;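 active means inhibition above about 70%, limit read from the data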;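 further: 0% = full 14-3-3 plus peptide FRET controls and 100% = background without 14-3-3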
# eIF4E-4G inh = blocks eIF4E binding to eIF4G | AID 782 | 220,000 tested, 0.37% active | inhibition, % at 21.7 µM | TR-FRET eIF4E-eIF4GI(517-606) binding, 2 h | P63073+Q04637;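 active means inhibition above about 30%, limit read from the data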;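 further: 0% = full FRET control wells and 100% = background wells lacking eIF4GI fragment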
# Target sequence (P63073 whole entry, looked up, the tested form may be a part): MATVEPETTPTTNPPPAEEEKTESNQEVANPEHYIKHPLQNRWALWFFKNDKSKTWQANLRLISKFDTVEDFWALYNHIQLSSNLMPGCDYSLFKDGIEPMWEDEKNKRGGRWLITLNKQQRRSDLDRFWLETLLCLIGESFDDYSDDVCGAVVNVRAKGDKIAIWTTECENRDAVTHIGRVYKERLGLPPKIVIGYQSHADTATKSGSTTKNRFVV
# Target sequence (Q04637 whole entry, looked up, the tested form may be a part): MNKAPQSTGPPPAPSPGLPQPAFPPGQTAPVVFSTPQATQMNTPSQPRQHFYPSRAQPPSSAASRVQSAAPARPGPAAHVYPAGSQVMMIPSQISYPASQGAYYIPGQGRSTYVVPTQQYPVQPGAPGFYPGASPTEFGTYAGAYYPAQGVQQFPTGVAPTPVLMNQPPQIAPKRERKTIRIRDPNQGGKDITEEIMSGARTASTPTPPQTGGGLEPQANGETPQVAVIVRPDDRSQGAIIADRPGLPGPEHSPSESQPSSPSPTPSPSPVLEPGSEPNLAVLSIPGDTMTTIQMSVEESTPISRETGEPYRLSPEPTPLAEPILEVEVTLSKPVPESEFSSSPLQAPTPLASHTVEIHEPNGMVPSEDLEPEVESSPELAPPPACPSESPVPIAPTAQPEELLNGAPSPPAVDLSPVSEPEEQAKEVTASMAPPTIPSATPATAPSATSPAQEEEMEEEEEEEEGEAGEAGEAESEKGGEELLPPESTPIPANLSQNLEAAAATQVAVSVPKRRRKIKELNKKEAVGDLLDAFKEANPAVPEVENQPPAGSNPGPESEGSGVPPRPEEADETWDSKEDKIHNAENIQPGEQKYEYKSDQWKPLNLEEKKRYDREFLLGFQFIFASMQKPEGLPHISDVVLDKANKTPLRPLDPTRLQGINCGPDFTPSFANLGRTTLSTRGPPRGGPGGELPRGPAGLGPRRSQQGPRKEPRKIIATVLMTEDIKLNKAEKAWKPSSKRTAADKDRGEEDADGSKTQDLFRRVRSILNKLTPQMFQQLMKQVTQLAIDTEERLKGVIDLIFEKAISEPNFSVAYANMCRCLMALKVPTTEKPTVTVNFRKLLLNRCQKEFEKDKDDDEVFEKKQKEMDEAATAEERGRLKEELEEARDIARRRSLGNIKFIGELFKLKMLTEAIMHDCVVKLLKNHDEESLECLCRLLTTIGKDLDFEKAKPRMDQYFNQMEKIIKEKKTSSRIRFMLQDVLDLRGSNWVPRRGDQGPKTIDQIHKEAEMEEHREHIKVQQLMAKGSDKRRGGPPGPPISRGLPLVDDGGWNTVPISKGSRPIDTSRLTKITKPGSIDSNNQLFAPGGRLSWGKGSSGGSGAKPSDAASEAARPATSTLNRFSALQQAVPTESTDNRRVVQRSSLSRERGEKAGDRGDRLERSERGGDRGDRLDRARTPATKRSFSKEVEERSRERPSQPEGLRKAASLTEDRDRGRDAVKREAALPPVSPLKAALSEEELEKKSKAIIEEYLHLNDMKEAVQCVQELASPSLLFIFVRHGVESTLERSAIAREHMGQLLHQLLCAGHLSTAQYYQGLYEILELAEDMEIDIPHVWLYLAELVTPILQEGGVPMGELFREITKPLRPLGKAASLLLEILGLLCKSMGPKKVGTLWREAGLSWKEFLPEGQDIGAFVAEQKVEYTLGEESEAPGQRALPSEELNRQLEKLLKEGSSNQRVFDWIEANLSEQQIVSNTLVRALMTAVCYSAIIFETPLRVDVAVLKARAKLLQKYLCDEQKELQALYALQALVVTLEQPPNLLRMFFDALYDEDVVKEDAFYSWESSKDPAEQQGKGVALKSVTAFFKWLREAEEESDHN
# PERK inhibitor = human PERK inhibition, primary cell-based screen. Q9NZJ5. CHO PERK-DD fusion, SEAP luminescence translation reporter. inhibition, % at 5.6 µM. 220,000 tested, 0.17% active;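 active means inhibition above the mean inhibition of all tested compounds plus 3 SD, set separately per screening campaign, cut at about 2.9% in these data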;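 further: PERK kinase domain activated by AP20187 dimerizer at 100 nM; 0% = DMSO with dimerizer and 100% = rapamycin at 8.4 µM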
# Calb biofilm kill = mixture kills Candida albicans biofilm cells | C. albicans biofilm persisters + clotrimazole, fluorescence viability; primary screen in compound mixtures of four per well | inhibition, % at 7.6 µM | 120,000 tested, 0.02% active;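 active means inhibition above 30.3% in the primary screen of four-compound pools, then above 30% when the compound was retested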;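 further: compounds exposed to preformed 24 h biofilms for 48 h; 0% = untreated biofilm control and 100% = clotrimazole plus chlorhexidine kill blank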
#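 Incubation: 24 h biofilm formation, then 48 h compound exposure, 37 °C | Material: C. albicans biofilms | Buffer or medium: RPMI/MOPS medium, pH 7.0 | Measured by: 2-h Alamar Blue fluorescence, 535/590 nm excitation/emission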
# Hck-Nef inh = blocks Nef-activated human Hck kinase. P08631. Recombinant Hck-YEEI plus Nef, Z-Lyte FRET kinase assay. inhibition, % at 20 µM. 220,000 tested, 0.68% active. AID 463187;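 active means Hck-Nef kinase inhibition above about 50%, limit read from the data; inactive means inhibition below that limit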;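 further: 0% = DMSO with Hck plus Nef and 100% = Hck alone without Nef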
# p97 ATPase inh = blocks human p97 ATPase activity. P55072. recombinant p97 ATPase, Kinase-Glo ATP luminescence, 3 h. inhibition, % at 8 µM. 220,000 tested, 0.42% active. AID 1481; in the data active means inhibition above about 15%;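 further: 0% = DMSO vehicle and 100% = wells lacking enzyme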
# p97 confirm = human p97 ATPase inhibition, confirmation | recombinant p97 ATPase, Kinase-Glo ATP luminescence | AID 1517 | shares compounds with p97 ATPase inh | inhibition, % at 8 µM | 760 tested, 44% active;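 active means percent inhibition of p97 ATPase above a set limit, the primary screen's mean plus 3 SD, cut at about 15% in these data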;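 further: 0% = DMSO wells and 100% = wells lacking p97 protein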
# Hck-Nef confirm = confirmation of Hck-Nef kinase inhibitors | shares compounds with Hck-Nef inh | 1,300 tested, 28% active | Recombinant Hck-YEEI:Nef, Z-Lyte FRET kinase assay | calls only at 10 µM;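 active means average inhibition of at least 50%, with Z-scores no higher than 3 in both the phospho-tyrosine peptide and fluorescence counterscreens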
# Starred values were filed as active, the others as inactive; i = inactive; · = no result shown; + = active, no number.
SMILES,14-3-3 Bad PPI,eIF4E-4G inh,PERK inhibitor,Calb biofilm kill,Hck-Nef inh,p97 ATPase inh,p97 confirm,others
N=C1/C(=C/c2coc3ccccc3c2=O)C(=O)N=C2SC(c3ccco3)=NN12,38,4,2,8,1,16*,19*,
O=C(O)c1cc(NS(=O)(=O)c2ccc(N3CCCCC3)c([N+](=O)[O-])c2)cc(C(=O)O)c1,-8,8,0,14,11,0,·,
O=[N+]([O-])c1ccc(C(O)C(CO)NC(=S)Nc2ccccc2)cc1 (stereo not drawn),0,3,2,18,7,16*,9,
Cc1ccc(-c2cc(N)n(-c3ccc(C)cc3)n2)cc1,-4,2,0,·,-1,-1,·,
O=C(N[C@@H](Cc1ccccc1)C(=O)OCc1ccccc1)c1nc[nH]c1C(=O)NCc1ccccc1,-19,1,1,14,1,17*,20*,
c1coc(-c2nc(-c3ccco3)c(-c3ccco3)nc2-c2ccco2)c1,55,1,1,·,60*,40*,9,Hck-Nef confirm=i
CC(=O)c1ccc2c(c1)C1C=CCC1C(C(=O)O)N2 (stereo not drawn),65,31*,0,22,74*,20*,30*,Hck-Nef confirm=+
O=C(Cc1ccc(Cl)cc1)Nc1ccc(NC(=O)c2cccs2)cc1,-2,0,1,-8,25,15*,12,
Cc1cc(NCc2ccccc2)nc(-c2ccccc2O)n1,0,-4,-1,·,3,20*,35*,
CC1(C)CNc2cc([N+](=O)[O-])ccc2S1,-16,2,1,18,28,-3,·,
CC1(C)Cc2c(c(-c3ccco3)nc3sc4c(NCCO)ncnc4c23)CO1,-19,3,1,8,37,4,·,
COC(=O)c1ccccc1-c1ccc(C(c2c(C)[nH][nH]c2=O)c2c(C)[nH][nH]c2=O)o1,-7,3,0,-1,19,20*,6,
CC(Sc1nc2ccccc2[nH]1)C(=O)Nc1ccccc1F (stereo not drawn),-1,-1,0,0,-2,6,·,
N#Cc1cc2ccc(N3CCOCC3)cc2cc1C#N,·,·,-1,·,-1,15*,19*,
COc1cc(/C=C2\COC/C(=C\c3ccc(O)c(OC)c3)C2=O)ccc1O,-3,3,0,5,-1,15*,14,
O=C(OCC(=O)c1ccc(Cl)cc1Cl)c1ccc2c(c1)C(=O)N(c1cccc3ncccc13)C2=O,0,-11,1,·,8,0,·,
C#CCOCCOCCOCCNc1nc(N2CCN(C(=O)[C@H](Cc3ccc(O)cc3)n3cc([C@@H](N)C(C)CC)nn3)CC2)nc(N2CCN(C(=O)[C@H](Cc3cc4ccccc4[nH]3)n3cc([C@@H](N)C(C)CC)nn3)CC2)n1 (stereo partly drawn),41,1,2,0,-5,25*,13,
c1ccc(CN2CCN(c3ncnc4c3[nH]c3ccccc34)CC2)cc1,·,·,1,·,2,15*,10,
O=C(NN1C(=O)/C(=C/C=C/c2ccco2)SC1=S)c1ccccc1O,75*,36*,1,14,83*,55*,21*,Hck-Nef confirm=+
C=CCn1c(NS(=O)(=O)c2ccccc2)c(S(=O)(=O)c2ccc(C)cc2)c2nc3ccccc3nc21,8,4,1,5,83*,31*,29*,Hck-Nef confirm=i
Cc1nc(NC(=O)c2ccccc2)sc1-c1csc(Nc2ccc(C(=O)O)cc2)n1,75*,35*,1,14,93*,15*,15*,Hck-Nef confirm=i
Cc1ccc(C(=O)NC2(O)C(=O)c3ccccc3C2=O)cc1C,-4,-12,1,29,19,26*,26*,
CCSc1nnc(NC(=O)Cc2cc(OC)c(OC)c(OC)c2)s1,5,-3,0,13,14,-2,·,
Cc1ccc(C(=O)COC(=O)c2cc(Cl)nc3ccccc23)cc1,0,-1,0,·,6,0,·,
COC(=O)c1cccc(Nc2ncnc3ccc(C)cc23)c1,-5,0,-1,·,2,3,·,
SMILES,14-3-3 Bad PPI,eIF4E-4G inh,PERK inhibitor,Calb biofilm kill,Hck-Nef inh,p97 ATPase inh,p97 confirm,others
O=C1NC(=S)S/C1=C\C=C\c1ccc([N+](=O)[O-])o1,87*,20,0,13,56*,45*,18*,Hck-Nef confirm=+
CC(C)c1ccccc1NC(=O)COC(=O)C1(C)CC1(Cl)Cl (stereo not drawn),0,-3,0,16,19,-4,·,
COc1ccc(CCNC(=S)NC2CCN(Cc3ccccc3)CC2)cc1,-25,-1,1,1,26,1,·,
O=S(=O)(CCSc1nc2ccccc2s1)c1nc2ccccc2s1,1,3,0,·,-2,23*,17*,
Cc1cccc(N=C2NC(=O)/C(=C/C=C/c3ccco3)S2)c1C,4,10,1,14,74*,21*,12,Hck-Nef confirm=i
CC(C)CCN1CCN(CC(c2ccccc2)c2ccccc2)CC1CCO (stereo not drawn),-5,-6,-1,17,16,-1,·,
Cc1ccc(C)c(NC(=O)c2cnc3n(c2=O)CCS3)c1,-3,2,0,21,14,29*,20*,
C#CCOCCOCCOCCNc1nc(N2CCN(C(=O)[C@H](Cc3cc4ccccc4[nH]3)n3cc([C@@H](N)C(C)CC)nn3)CC2)nc(N2CCN(C(=O)[C@H](Cc3cc4ccccc4[nH]3)n3cc([C@@H](N)Cc4ccc(O)cc4)nn3)CC2)n1 (stereo partly drawn),42,12,0,17,-133,17*,26*,
N#Cc1ccc(C(=O)CSc2n[nH]c(=O)n2-c2cccnc2)cc1,1,5,0,2,-4,9,·,
CCN1C(=O)Cc2cc(S(=O)(=O)N3CCOCC3)ccc21,-5,-2,-2,·,2,2,·,
CSc1nc2ccc3nc(NC(=O)c4ccc(Cl)s4)sc3c2s1,-1,6,0,·,4,0,·,
N=C1/C(=C\c2coc3ccccc3c2=O)C(=O)N=C2SC(c3ccncc3)=NN12,35,12,0,7,48,32*,44*,
C/C(=N\NS(=O)(=O)c1ccccc1)c1ccc2c(c1)OCCO2,-2,-1,1,23,1,1,·,
S=c1[nH]nc(Cn2cnc3ccccc32)n1-c1ccccc1,-8,-3,0,10,18,2,·,
Cc1cccc(NC(=S)N(C)C)c1C,-5,-8,0,17,4,5,·,
COc1ccc(OC)c(S(=O)(=O)NCc2ccccc2)c1,-9,0,1,·,2,0,·,
CN(C)S(=O)(=O)c1cccc(NC(=O)Cn2cnc3ccccc3c2=O)c1,4,-14,1,·,0,3,·,
COc1ccc2nc3ccccc3nc2c1N,-6,-2,-2,-6,-3,26*,3,
